Calls of active or inactive are those of the source. The calls are words filed in the database; no cut-off is given here.
Columns and labels:
[1] = Toxicity in CD1 mouse assessed as decrease in body weight at 80 mg/kg/day, ip administered thrice weekly and observed at day 5 to 7; format: organism-based; conditions: in vivo, 72 h, time 3 day
Summary of the method: (§1)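 Male CD-1 mice, four per group, given 80 mg/kg in PBS IP three times weekly; vehicle DMSO. Mice were euthanized when toxicity signs appeared, otherwise at day 10. Body weight was recorded at first and last dosing days. Non-fasted cardiac blood was taken after euthanasia for an automated hematology analyzer.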

[2] = target: Heat shock protein beta-1 (Homo sapiens) (UniProt P04792); test: Inhibition of HSP27 in human T98G cells assessed as downregulation of androgen receptor by Western blot analysis; format: cell-based; conditions: dose 25-100 nM
Sequence of Heat shock protein beta-1 (Homo sapiens) (P04792 whole entry): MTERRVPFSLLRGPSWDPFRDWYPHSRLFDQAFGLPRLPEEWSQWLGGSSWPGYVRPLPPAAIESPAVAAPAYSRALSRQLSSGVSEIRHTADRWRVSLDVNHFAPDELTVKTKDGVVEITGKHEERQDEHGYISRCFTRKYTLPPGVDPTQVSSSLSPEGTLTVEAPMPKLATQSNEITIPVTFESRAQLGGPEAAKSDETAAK
Summary of the method: (§2)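 Cells were treated in six-well plates (with or without MG132 where stated), then lysed in RIPA with protease inhibitors. 50 μg protein was run on 10% SDS-PAGE and transferred to PVDF. Membranes were blocked in 5% milk/TBS-T, probed with AR or AR-V7 antibodies overnight at 4 °C, and detected by chemiluminescence. Densitometry was used; n = 3.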

U-87 MG [3] = test: Antitumor activity against human U87 cells xenografted in NCR nude mouse assessed as reduction in tumor size at 20 mg/kg, ip administered thrice weekly for 14 days by vernier caliper method; format: functional, organism-based; conditions: U-87MG ATCC, time 14.0 day
Summary of the method: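 Male NCRNU nude mice, 5–6 weeks, 5 × 10^6 U87 cells in PBS injected subcutaneously into left and right flank (n = 4 mice, 8 tumors per group). Dosing began near 50 mm3: 20 mg/kg in PBS IP or oral, three times weekly for 14 days, vehicle DMSO. Calipers three times weekly, V = 2/3·d1·d2²; tumors weighed after CO2 euthanasia.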

[4] = Toxicity in CD1 mouse assessed as decrease in body weight at 80 mg/kg/day, ip administered thrice weekly and measured at day 10; format: organism-based; conditions: in vivo, 72 h, time 3 day; summary of the method: as §1
[5] = target: Heat shock protein beta-1 (Homo sapiens) (UniProt P04792); test: Inhibition of HSP27 in human U87 cells assessed as downregulation of androgen receptor by Western blot analysis; format: cell-based; conditions: dose 25-100 nM; summary of the method: as §2
[6] = Dissociation constant, pKa of the compound; format: physicochemical
[7] = target: Heat shock protein beta-1 (Homo sapiens) (UniProt P04792); test: Inhibition of HSP27 (unknown origin) chaperone activity assessed as increase in DTT-induced insulin aggregation at 10 uM incubated for 5 mins in presence of alpha-crystallin followed by addition of DTT and measured for 2 hrs for every 3 mins by microplate reader analysis; conditions: time 125.0 min
Summary of the method: (§3)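 Insulin aggregation assay in PBS at 10 μM, 0.1% DMSO. Insulin stock 1 mg/mL with or without α-crystallin stock 5 mg/mL was preincubated 5 min at 37 °C. Aggregation was started with DTT (1 M stock). A400 was read every 3 min for 2 h; three independent experiments, each in triplicate.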

U-87 MG [8] = test: Antiproliferative activity against human U87 cells assessed as reduction in cell viability incubated for 48 hrs by MTT assay; format: functional, cell-based, U-87MG ATCC
Summary of the method: (§4)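 MTT assay; 3000 cells/well in RPMI 1640 or DMEM with 10% FBS, seeded 24 h, then exposed 48 h to a range of concentrations in DMSO (final ≤0.1%); vehicle controls. MTT 1 mg/mL for 2 h at 37 °C, dye dissolved in DMSO, absorbance 570 nm; eight replicates; IC50 by nonlinear regression.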

[9] = target: Heat shock protein beta-1 (Homo sapiens) (UniProt P04792); test: Inhibition of HSP27 (unknown origin) chaperone activity assessed as increase in DTT-induced insulin aggregation at 10 uM incubated for 5 mins in absence of alpha-crystallin followed by addition of DTT and measured for 2 hrs for every 3 mins by microplate reader analysis; conditions: time 125.0 min; summary of the method: as §3
U-251 = test: Antiproliferative activity against human U-251 cells assessed as reduction in cell viability incubated for 48 hrs by MTT assay; format: functional, cell-based; conditions: U-251, 48 h; summary of the method: as §4
Bos taurus = species: Bos taurus; test: Inhibition of bovine brain tubulin polymerization measured every 1 min for 45 mins in presence of GTP by microplate reader analysis; conditions: dose 1-1000 nM
Summary of the method: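 MAP-rich bovine brain tubulin, 2 mg/mL, in 80 mM PIPES pH 6.9, 2 mM MgCl2, 0.5 mM EGTA, 5% glycerol with a range of concentrations in DMSO at 37 °C. Polymerization was started with GTP (100 mM stock, 1 μL). A340 was read each minute for 45 min; three independent experiments, analysed at end reading.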

[10] = target: Heat shock protein beta-1 (Homo sapiens) (UniProt P04792); test: Inhibition of HSP27 in human T98G cells assessed as reduction in AR-V7 expression level at 50 to 100 nM in presence of MG132 by Western blot analysis; format: cell-based; conditions: dose 50-100 nM; summary of the method: as §2
Mus musculus [11] = test: In vivo inhibition of HSP27 in human U87 cells xenografted in NCR nude mouse assessed as reduction in AR expression level in tumors at 20 mg/kg, ip administered thrice weekly for 14 days by Western blot analysis; format: functional, organism-based; conditions: time 14.0 day
Summary of the method: (§5)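 Tumors from U87 flank xenografts in male nude mice dosed at 20 mg/kg IP or orally three times weekly for 14 days. The two tumors of each mouse were pooled and homogenized in RIPA with protease inhibitors and PMSF. AR was then measured by western blot; n = 4.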

Mus musculus [12] = test: In vivo inhibition of HSP27 in human U87 cells xenografted in NCR nude mouse assessed as reduction in AR expression level in tumors at 20 mg/kg, po administered thrice weekly for 14 days by Western blot analysis; format: functional, organism-based; conditions: time 14.0 day; summary of the method: as §5
[13] = target: Heat shock protein beta-1 (Homo sapiens) (UniProt P04792); test: Inhibition of HSP27 in human T98G cells assessed as reduction in wild type AR expression level at 50 to 100 nM in presence of MG132 by Western blot analysis; format: cell-based; conditions: dose 50-100 nM; summary of the method: as §2
[14] = Toxicity in NCR nude mouse xenografted with human U87 cells assessed as change in body weight at 20 mg/kg, ip administered thrice weekly for 14 days; format: organism-based; conditions: in vivo, 336 h, time 14 day
Summary of the method: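 Male NCRNU nude mice, 5–6 weeks old, were given 5 × 10^6 U87 cells in 100 μL sterile PBS, injected subcutaneously into the left and right flanks. Dosing was 20 mg/kg in PBS, three times weekly for 14 days, with a DMSO vehicle group. Body weight was recorded three times weekly. Results are mean ± SD, n = 4 mice per group.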

COc1ccc(C(=O)Nc2ccc(NS(C)(=O)=O)c(OCc3cc(OC)ccc3OC)c2)cc1
Activity [1]: Non-Toxic | inhibition [2]: Dose-dependent effect | Activity (U-87 MG [3]): Active | Activity [4]: Non-Toxic | inhibition [5]: Dose-dependent effect | pKa [6]: 8.65 | inhibition [7]: Active | IC50 (U-87 MG [8]): 4.78 nM | inhibition [9]: inactive | IC50 (U-251): 4 nM | inhibition (Bos taurus): Dose-dependent effect | inhibition [10]: inactive | inhibition (Mus musculus [11]): Active | inhibition (Mus musculus [12]): Active | inhibition [13]: inactive | Activity [14]: Non-Toxic

Source: ChEMBL document CHEMBL4706680, “Small-Molecule HSP27 Inhibitor Abolishes Androgen Receptors in Glioblastoma” (J Med Chem, 2021)
